Where “and” joins values, the source holds several entries; their conditions need not be identical. Equal values may be shown once.
Tests used:
Format in all cases: toxicity, cell-based
Fibroblast = test: Multiplex assay against human fibroblast; settings: number of replicates 2
How it was run: (§1)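 Phenotypes for tubulin, mitochondrial mass and membrane permeability are expressed as per cents of healthy-nucleus cells. Cells were stained live at seeding with Hoechst33342, BioTracker Green Microtubule Cytoskeleton Dye, MitoTracker Red and Annexin V Alexa Fluor 680, then imaged after compound addition on a CQ1 microscope at 37°C and 5% CO2. Machine-learning gating in CellPathfinder separated Hoechst high-intensity objects from normal cells, divided normal cells by nuclear state (healthy, pyknosed, fragmented) and divided pyknosed cells into mitotic or apoptotic.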

HEK-293T = test: Multiplex assay against HEK293T; settings: human, number of replicates 2; how it was run: as §1
U2OS = test: Multiplex assay against U2OS; settings: human, number of replicates 2; how it was run: as §1
[1] = 12 h, 1 µM, compound concentration 1 uM
[2] = 12 h, 10 µM, compound concentration 10 uM
[3] = 24 h, 1 µM, compound concentration 1 uM
[4] = 24 h, 10 µM, compound concentration 10 uM
[5] = 48 h, 1 µM, compound concentration 1 uM
[6] = 48 h, 10 µM, compound concentration 10 uM

Fc1cccc(-n2cnc3c(NCc4nc5ccc(F)c(F)c5[nH]4)nc(N4CCOCC4)nc32)c1
Population Apoptotic (%) (Fibroblast; [1]): 46% and 50%
Population Fragmented Nuclei (%) (Fibroblast; [1]): 8% and 5%
Population Healthy Nuclei (%) (Fibroblast; [1]): 78% and 65%
Population Hoechst High Intensity Objects (%) (Fibroblast; [1]): 0%
Population Membrane Permeable-Phenotype (%) (Fibroblast; [1]): 5% and 4%
Population Mitochondria Different-Phenotype (%) (Fibroblast; [1]): 0%
Population Mitotic Cells (%) (Fibroblast; [1]): 53% and 49%
Population Normal (%) (Fibroblast; [1]): 99% and 100%
Population Pyknosed Nuclei (%) (Fibroblast; [1]): 12% and 28%
Population Tubulin-Different-Phenotype (%) (Fibroblast; [1]): 21% and 15%
Total Cell Count (Fibroblast; [1]): 211 and 198
Population Apoptotic (%) (Fibroblast; [2]): 55% and 40%
Population Fragmented Nuclei (%) (Fibroblast; [2]): 6% and 10%
Population Healthy Nuclei (%) (Fibroblast; [2]): 63% and 68%
Population Hoechst High Intensity Objects (%) (Fibroblast; [2]): 0%
Population Membrane Permeable-Phenotype (%) (Fibroblast; [2]): 6% and 8%
Population Mitochondria Different-Phenotype (%) (Fibroblast; [2]): 21% and 11%
Population Mitotic Cells (%) (Fibroblast; [2]): 44% and 60%
Population Normal (%) (Fibroblast; [2]): 99% and 100%
Population Pyknosed Nuclei (%) (Fibroblast; [2]): 29% and 21%
Population Tubulin-Different-Phenotype (%) (Fibroblast; [2]): 72% and 75%
Total Cell Count (Fibroblast; [2]): 152 and 213
Population Apoptotic (%) (Fibroblast; [3]): 85% and 72%
Population Fragmented Nuclei (%) (Fibroblast; [3]): 12% and 10%
Population Healthy Nuclei (%) (Fibroblast; [3]): 44% and 66%
Population Hoechst High Intensity Objects (%) (Fibroblast; [3]): 0%
Population Membrane Permeable-Phenotype (%) (Fibroblast; [3]): 13% and 5%
Population Mitochondria Different-Phenotype (%) (Fibroblast; [3]): 0%
Population Mitotic Cells (%) (Fibroblast; [3]): 14% and 27%
Population Normal (%) (Fibroblast; [3]): 100% and 99%
Population Pyknosed Nuclei (%) (Fibroblast; [3]): 42% and 22%
Population Tubulin-Different-Phenotype (%) (Fibroblast; [3]): 25% and 36%
Total Cell Count (Fibroblast; [3]): 197 and 196
Population Apoptotic (%) (Fibroblast; [4]): 44% and 42%
Population Hoechst High Intensity Objects (%) (Fibroblast; [4]): 0%
Population Mitochondria Different-Phenotype (%) (Fibroblast; [4]): 57% and 31%
Population Mitotic Cells (%) (Fibroblast; [4]): 55% and 57%
Population Normal (%) (Fibroblast; [4]): 100% and 99%
Population Pyknosed Nuclei (%) (Fibroblast; [4]): 27% and 17%
Population Tubulin-Different-Phenotype (%) (Fibroblast; [4]): 100% and 74%
Population Apoptotic (%) (Fibroblast; [5]): 85% and 90%
Population Fragmented Nuclei (%) (Fibroblast; [5]): 12% and 10%
Population Healthy Nuclei (%) (Fibroblast; [5]): 21% and 20%
Population Hoechst High Intensity Objects (%) (Fibroblast; [5]): 2% and 0%
Population Membrane Permeable-Phenotype (%) (Fibroblast; [5]): 13% and 17%
Population Mitochondria Different-Phenotype (%) (Fibroblast; [5]): 2%
Population Mitotic Cells (%) (Fibroblast; [5]): 14% and 9%
Population Normal (%) (Fibroblast; [5]): 97% and 99%
Population Pyknosed Nuclei (%) (Fibroblast; [5]): 66% and 68%
Population Tubulin-Different-Phenotype (%) (Fibroblast; [5]): 47% and 28%
Total Cell Count (Fibroblast; [5]): 172 and 174
Population Apoptotic (%) (Fibroblast; [6]): 77% and 73%
Population Fragmented Nuclei (%) (Fibroblast; [6]): 11% and 14%
Population Healthy Nuclei (%) (Fibroblast; [6]): 60% and 65%
Population Hoechst High Intensity Objects (%) (Fibroblast; [6]): 0%
Population Membrane Permeable-Phenotype (%) (Fibroblast; [6]): 1% and 2%
Population Mitochondria Different-Phenotype (%) (Fibroblast; [6]): 27% and 23%
Population Mitotic Cells (%) (Fibroblast; [6]): 22% and 26%
Population Normal (%) (Fibroblast; [6]): 100%
Population Pyknosed Nuclei (%) (Fibroblast; [6]): 28% and 19%
Population Tubulin-Different-Phenotype (%) (Fibroblast; [6]): 72% and 75%
Total Cell Count (Fibroblast; [6]): 140 and 207
Population Apoptotic (%) (HEK-293T; [1]): 54% and 71%
Population Fragmented Nuclei (%) (HEK-293T; [1]): 7% and 5%
Population Healthy Nuclei (%) (HEK-293T; [1]): 81% and 64%
Population Hoechst High Intensity Objects (%) (HEK-293T; [1]): 12% and 18%
Population Membrane Permeable-Phenotype (%) (HEK-293T; [1]): 2%
Population Mitochondria Different-Phenotype (%) (HEK-293T; [1]): 61% and 54%
Population Mitotic Cells (%) (HEK-293T; [1]): 45% and 28%
Population Normal (%) (HEK-293T; [1]): 87% and 81%
Population Pyknosed Nuclei (%) (HEK-293T; [1]): 10% and 29%
Population Tubulin-Different-Phenotype (%) (HEK-293T; [1]): 86% and 80%
Total Cell Count (HEK-293T; [1]): 334 and 362
Population Apoptotic (%) (HEK-293T; [2]): 69% and 80%
Population Fragmented Nuclei (%) (HEK-293T; [2]): 1% and 4%
Population Healthy Nuclei (%) (HEK-293T; [2]): 80% and 73%
Population Hoechst High Intensity Objects (%) (HEK-293T; [2]): 6% and 11%
Population Membrane Permeable-Phenotype (%) (HEK-293T; [2]): 2% and 3%
Population Mitochondria Different-Phenotype (%) (HEK-293T; [2]): 81% and 68%
Population Mitotic Cells (%) (HEK-293T; [2]): 30% and 20%
Population Normal (%) (HEK-293T; [2]): 93% and 88%
Population Pyknosed Nuclei (%) (HEK-293T; [2]): 18% and 22%
Population Tubulin-Different-Phenotype (%) (HEK-293T; [2]): 94%
Total Cell Count (HEK-293T; [2]): 319 and 328
Population Apoptotic (%) (HEK-293T; [3]): 65% and 77%
Population Fragmented Nuclei (%) (HEK-293T; [3]): 3% and 7%
Population Healthy Nuclei (%) (HEK-293T; [3]): 83% and 57%
Population Hoechst High Intensity Objects (%) (HEK-293T; [3]): 22% and 24%
Population Membrane Permeable-Phenotype (%) (HEK-293T; [3]): 0% and 1%
Population Mitochondria Different-Phenotype (%) (HEK-293T; [3]): 75% and 72%
Population Mitotic Cells (%) (HEK-293T; [3]): 34% and 22%
Population Normal (%) (HEK-293T; [3]): 77% and 75%
Population Pyknosed Nuclei (%) (HEK-293T; [3]): 12% and 35%
Population Tubulin-Different-Phenotype (%) (HEK-293T; [3]): 88% and 80%
Total Cell Count (HEK-293T; [3]): 263 and 293
Population Apoptotic (%) (HEK-293T; [4]): 82% and 62%
Population Fragmented Nuclei (%) (HEK-293T; [4]): 3% and 2%
Population Healthy Nuclei (%) (HEK-293T; [4]): 85% and 88%
Population Hoechst High Intensity Objects (%) (HEK-293T; [4]): 13% and 15%
Population Membrane Permeable-Phenotype (%) (HEK-293T; [4]): 1% and 2%
Population Mitochondria Different-Phenotype (%) (HEK-293T; [4]): 83% and 82%
Population Mitotic Cells (%) (HEK-293T; [4]): 17% and 37%
Population Normal (%) (HEK-293T; [4]): 86% and 84%
Population Pyknosed Nuclei (%) (HEK-293T; [4]): 10% and 8%
Population Tubulin-Different-Phenotype (%) (HEK-293T; [4]): 93% and 94%
Total Cell Count (HEK-293T; [4]): 366 and 334
Population Apoptotic (%) (HEK-293T; [5]): 69% and 80%
Population Fragmented Nuclei (%) (HEK-293T; [5]): 5% and 7%
Population Healthy Nuclei (%) (HEK-293T; [5]): 82% and 60%
Population Hoechst High Intensity Objects (%) (HEK-293T; [5]): 23% and 24%
Population Membrane Permeable-Phenotype (%) (HEK-293T; [5]): 1% and 3%
Population Mitochondria Different-Phenotype (%) (HEK-293T; [5]): 84% and 70%
Population Mitotic Cells (%) (HEK-293T; [5]): 30% and 19%
Population Normal (%) (HEK-293T; [5]): 76% and 75%
Population Pyknosed Nuclei (%) (HEK-293T; [5]): 11% and 32%
Population Tubulin-Different-Phenotype (%) (HEK-293T; [5]): 88% and 73%
Total Cell Count (HEK-293T; [5]): 251 and 297
Population Apoptotic (%) (HEK-293T; [6]): 89% and 85%
Population Fragmented Nuclei (%) (HEK-293T; [6]): 4% and 5%
Population Healthy Nuclei (%) (HEK-293T; [6]): 85% and 83%
Population Hoechst High Intensity Objects (%) (HEK-293T; [6]): 13% and 16%
Population Membrane Permeable-Phenotype (%) (HEK-293T; [6]): 1% and 0%
Population Mitochondria Different-Phenotype (%) (HEK-293T; [6]): 92%
Population Mitotic Cells (%) (HEK-293T; [6]): 10% and 14%
Population Normal (%) (HEK-293T; [6]): 86% and 83%
Population Pyknosed Nuclei (%) (HEK-293T; [6]): 10%
Population Tubulin-Different-Phenotype (%) (HEK-293T; [6]): 96% and 94%
Total Cell Count (HEK-293T; [6]): 333 and 303
Population Fragmented Nuclei (%) (U2OS; [1]): 13%
Population Healthy Nuclei (%) (U2OS; [1]): 59% and 53%
Population Hoechst High Intensity Objects (%) (U2OS; [1]): 0%
Population Membrane Permeable-Phenotype (%) (U2OS; [1]): 2% and 5%
Population Mitochondria Different-Phenotype (%) (U2OS; [1]): 5% and 0%
Population Normal (%) (U2OS; [1]): 99% and 100%
Population Pyknosed Nuclei (%) (U2OS; [1]): 27% and 32%
Population Tubulin-Different-Phenotype (%) (U2OS; [1]): 68% and 31%
Population Apoptotic (%) (U2OS; [2]): 86% and 90%
Population Hoechst High Intensity Objects (%) (U2OS; [2]): 0%
Population Membrane Permeable-Phenotype (%) (U2OS; [2]): 33% and 45%
Population Mitochondria Different-Phenotype (%) (U2OS; [2]): 33% and 52%
Population Mitotic Cells (%) (U2OS; [2]): 13% and 9%
Population Normal (%) (U2OS; [2]): 100% and 99%
Population Pyknosed Nuclei (%) (U2OS; [2]): 41% and 57%
Population Tubulin-Different-Phenotype (%) (U2OS; [2]): 100% and 78%
Population Apoptotic (%) (U2OS; [3]): 63% and 97%
Population Fragmented Nuclei (%) (U2OS; [3]): 8% and 19%
Population Healthy Nuclei (%) (U2OS; [3]): 14% and 15%
Population Hoechst High Intensity Objects (%) (U2OS; [3]): 5% and 3%
Population Membrane Permeable-Phenotype (%) (U2OS; [3]): 12% and 28%
Population Mitochondria Different-Phenotype (%) (U2OS; [3]): 12% and 23%
Population Normal (%) (U2OS; [3]): 95% and 96%
Population Pyknosed Nuclei (%) (U2OS; [3]): 77% and 64%
Population Tubulin-Different-Phenotype (%) (U2OS; [3]): 37% and 73%
Population Apoptotic (%) (U2OS; [4]): 90% and 94%
Population Hoechst High Intensity Objects (%) (U2OS; [4]): 0% and 1%
Population Mitochondria Different-Phenotype (%) (U2OS; [4]): 100% and 69%
Population Mitotic Cells (%) (U2OS; [4]): 9% and 5%
Population Normal (%) (U2OS; [4]): 100% and 98%
Population Pyknosed Nuclei (%) (U2OS; [4]): 55% and 76%
Population Tubulin-Different-Phenotype (%) (U2OS; [4]): 100% and 65%
Population Apoptotic (%) (U2OS; [5]): 87% and 100%
Population Fragmented Nuclei (%) (U2OS; [5]): 8% and 21%
Population Healthy Nuclei (%) (U2OS; [5]): 2% and 8%
Population Hoechst High Intensity Objects (%) (U2OS; [5]): 6%
Population Membrane Permeable-Phenotype (%) (U2OS; [5]): 100% and 42%
Population Mitotic Cells (%) (U2OS; [5]): 12% and 0%
Population Normal (%) (U2OS; [5]): 93%
Population Pyknosed Nuclei (%) (U2OS; [5]): 89% and 70%
Population Tubulin-Different-Phenotype (%) (U2OS; [5]): 100% and 94%
Population Apoptotic (%) (U2OS; [6]): 100% and 99%
Population Healthy Nuclei (%) (U2OS; [6]): 4% and 10%
Population Hoechst High Intensity Objects (%) (U2OS; [6]): 0%
Population Membrane Permeable-Phenotype (%) (U2OS; [6]): 100% and 60%
Population Mitochondria Different-Phenotype (%) (U2OS; [6]): 50% and 93%
Population Mitotic Cells (%) (U2OS; [6]): 0%
Population Normal (%) (U2OS; [6]): 100%
Population Pyknosed Nuclei (%) (U2OS; [6]): 46% and 81%
Population Tubulin-Different-Phenotype (%) (U2OS; [6]): 100% and 73%

From ChEMBL document CHEMBL5303300, “EUbOPEN Chemogenomics Library - Multiplex” (2023)
